Data: ChEMBL document CHEMBL1131590, “Muscarinic agonists with antipsychotic-like activity: structure-activity relationships of 1,2,5-thiadiazole analogues with functional dopamine antagonist activity” (J Med Chem, 1998)
The source made the active and inactive calls. The calls are words filed in the database; no cut-off is given here.

How the values were obtained:
Rattus norvegicus [1] = assay: Inhibition of conditioned avoidance response in rat following s.c. administration.; type: functional; settings: sc
Procedure, shortened: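 Rats were tested sc over a full dose range in the conditioned avoidance model, six rats per point, up to 50 trials per session. ED50 is the dose giving 50% of the drug's maximal effect on avoidance responding.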

Mus musculus [2] = assay: Inhibition of apomorphine-induced climbing following s.c. administration in mice.; type: functional; settings: sc
Procedure, shortened: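 Male Bom:NMRI mice, n=10 per group, received saline or drug sc 50 min before the trial and apomorphine 2 mg/kg sc 20 min before it. Each mouse was placed alone in a cylindrical wire cage, and climbing time over a 60-s trial was recorded automatically. ED50 and 95% confidence limits came from logistic nonlinear regression over 3-4 doses.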

Rattus norvegicus [3] = assay: Conditioned avoidance responding in rat after subcutaneous administration (0.3 mg/kg); expressed as avoidance response/response failure; 9/55; type: functional, organism-based
[4] = In vitro inhibition of [3H]Oxo-Mas binding to M2 and M4 receptors in rat brain homogenate.
Rattus norvegicus [5] = assay: Conditioned avoidance responding in rat after subcutaneous administration (3 mg/kg); expressed as avoidance response/response failure; type: functional
Procedure, shortened: (§1)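 Single-dose screen in rats, given sc at the dose listed in each line. Each session typically ran 50 trials. Percent avoidance responses and percent response failures were recorded.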

Mus musculus [6] = assay: Tremor after subcutaneous administration in mice was determined; type: functional; settings: sc
Procedure, shortened: (§2)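 Mice received saline or drug sc. Side effects were scored 30 min after injection on a three-grade scale and expressed as percent of the maximum possible score. ED50 was obtained by graphic interpolation of the dose-response curve.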

Mus musculus [7] = assay: Salivation after subcutaneous administration in mice; type: functional; settings: sc; procedure, shortened: as §2
[8] = In vitro inhibition of [3H]Oxo-Mas binding to M2 and M4 receptors in rat brain homogenate.; remark: listed apart in the source
Rattus norvegicus [9] = assay: Conditioned avoidance responding in rat after subcutaneous administration (1 mg/kg); expressed as avoidance response/response failure; type: functional; procedure, shortened: as §1
Rattus norvegicus [10] = assay: Conditioned avoidance responding in rat after subcutaneous administration (0.3 mg/kg); expressed as avoidance response/response failure; 16/1; type: functional, organism-based; procedure, shortened: as §1
Rattus norvegicus [11] = assay: Conditioned avoidance responding in rat after subcutaneous administration (3 mg/kg); expressed as avoidance response/response failure; 48/20; type: functional, organism-based; procedure, shortened: as §1
Rattus norvegicus [12] = assay: Conditioned avoidance responding in rat after subcutaneous administration (0.3 mg/kg); expressed as avoidance response/response failure; 29/19; type: functional, organism-based
Rattus norvegicus [13] = assay: Conditioned avoidance responding in rat after subcutaneous administration (0.3 mg/kg); expressed as avoidance response/response failure; 3/41; type: functional, organism-based
Rattus norvegicus [14] = assay: Conditioned avoidance responding in rat after subcutaneous administration (0.3 mg/kg); expressed as avoidance response/response failure; 24/63; type: functional, organism-based; procedure, shortened: as §1
Rattus norvegicus [15] = assay: Conditioned avoidance responding in rat after subcutaneous administration (1 mg/kg); expressed as avoidance response/response failure; 18/21; type: functional, organism-based

Compound | ED50 (Rattus norvegicus [1]) [mg/kg] | ED50 (Mus musculus [2]) [mg/kg] | IC50 [4] [nM] | Activity (Rattus norvegicus [5]) [%] | ED50 (Mus musculus [6]) [mg/kg] | ED50 (Mus musculus [7]) [mg/kg] | further results
O=C(CCCN1CCC(O)(c2ccc(Cl)cc2)CC1)c1ccc(F)cc1 [HALOPERIDOL] | 0.11 | 0.08 |  |  |  |  | Activity (Rattus norvegicus [3]): inactive
CCCSc1nsnc1[C@H]1CN2CCC[C@@H]1C2 | 0.013 | 0.021 | 0.64 | 31 | 2.2 | > 3 | 
CCCCSc1nsnc1C1=CCCN(C)C1 | 2.8 |  |  | 57 |  |  | IC50 [8]: 1.3 nM
CCCCSc1nsnc1C1CN2CC[C@H]1C2 (some centres not stated) | < 1 |  | 1.3 | 0 |  |  | 
CCCSc1nsnc1[C@@H]1CN2CCC[C@@H]1C2 | > 3 | 2.2 | 13.3 | 51 | > 30 | > 30 | 
CCCCSc1nsnc1C1CN2CC[C@@H]1C2 (some centres not stated) | > 1 |  | 4.2 | 100 |  |  | 
CCCCSc1nsnc1[C@@H]1CN2CCC[C@H]1C2 | 0.018 | 0.026 | 0.53 |  | > 3 | > 3 | Activity (Rattus norvegicus [9]): 8%
CCCCSc1nsnc1C1CN2CCC1CC2 (configuration not stated) [VEDACLIDINE] | 0.1 |  | 2.2 | 18 |  |  | 
CCCCSc1nsnc1C1CN2CCC[C@@H]1C2 (some centres not stated) | > 3 |  | 6.1 | 97 |  |  | 
CCCSc1nsnc1[C@@H]1CN2CCC[C@H]1C2 | 0.03 | 0.17 | 0.65 | 39 | 1.3 | > 3 | 
CCCCSc1nsnc1[C@@H]1CN2CCC[C@@H]1C2 | > 3 |  | 9.9 | 86 |  |  | 
CCCCSc1nsnc1[C@H]1CN2CCC[C@@H]1C2 | 0.017 | 0.012 | 0.5 |  | > 0.3 | > 0.3 | Activity (Rattus norvegicus [10]): Active
CCCCSc1nsnc1[C@H]1CN2CCC[C@H]1C2 | > 3 | > 1 | 2.3 |  | > 1 | > 1 | Activity (Rattus norvegicus [11]): Weak activity
CCCSc1nsnc1C1CN2CCC[C@H]1C2 (some centres not stated) | 0.056 | 0.056 | 1.4 |  |  |  | Activity (Rattus norvegicus [9]): 41%
CCCCSc1nsnc1C1CN2CCC[C@H]1C2 (some centres not stated) | 0.007 | 0.045 | 0.47 |  |  |  | Activity (Rattus norvegicus [9]): 32%
CSc1nsnc1C1CN2CCC[C@H]1C2 (some centres not stated) | 0.14 | 0.2 | 2.9 |  |  |  | 
CCCCCCSc1nsnc1C1CN2CCC[C@H]1C2 (some centres not stated) | 0.1 | 0.06 | 3.3 |  |  |  | Activity (Rattus norvegicus [12]): Weak activity
CCCCCSc1nsnc1C1CN2CCC[C@H]1C2 (some centres not stated) | 0.065 | 0.054 | 2.5 |  |  |  | Activity (Rattus norvegicus [13]): inactive
CCCSc1nsnc1[C@H]1CN2CCC[C@H]1C2 | > 3 | 2.21 | 3.6 | 86 | > 30 | > 30 | 
O=C1CCCN1CC#CCN1CCCC1 [OXOTREMORINE] | 0.3 | 0.09 | 5 |  | 0.24 | 0.2 | Activity (Rattus norvegicus [14]): inactive
CC[C@@H]1C(=O)OC[C@@H]1Cc1cncn1C [PILOCARPINE] | 4.5 | 3.87 | 67 |  | > 10 | 4 | Activity (Rattus norvegicus [15]): Weak activity
CCSc1nsnc1C1CN2CCC[C@H]1C2 (some centres not stated) | 0.045 | 0.047 | 1.3 |  |  |  | 
